The source of these data is ChEMBL document CHEMBL3102735, “Enhancing the pharmacodynamic profile of a class of selective COX-2 inhibiting nitric oxide donors” (Bioorg Med Chem, 2014).

The subject of data set [1] is Mus musculus. The experiment in a line: Analgesic activity in po dosed Swiss albino mouse assessed as reduction of acetic acid-induced writhing measured every 10 mins after 5 mins of administration. The class given is functional, organism-based. The gist of the method: (§1)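 Male Swiss albino mice (23–25 g), compound given orally in CMC vehicle; writhing induced by 0.6% acetic acid (10 mL/kg) ip. Stretching movements counted for 10 min, starting 5 min after administration; percent reduction versus CMC-treated animals.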
On the technique in general: Writhing tests count abdominal constrictions after an irritant is injected.

The next data set concerns J774. Put plainly: Selectivity index, ratio of IC50 for COX-1 to IC50 for COX-2 in mouse J774 cells. It counts as cell-based. In short, it runs like this: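 J774 macrophages stimulated 24 h with E. coli LPS (10 µg/mL) to induce COX-2, with or without compound (0.01–10 µM); supernatant PGE2 by RIA. Triplicate wells, three experiments, percent inhibition versus control, IC50 by sigmoidal fit; selectivity as COX-1/COX-2 IC50 ratio.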

Data set [2] concerns the target T1, Prostaglandin G/H synthase 2 (Mus musculus, UniProt Q05769).
T1 sequence (Q05769 whole entry): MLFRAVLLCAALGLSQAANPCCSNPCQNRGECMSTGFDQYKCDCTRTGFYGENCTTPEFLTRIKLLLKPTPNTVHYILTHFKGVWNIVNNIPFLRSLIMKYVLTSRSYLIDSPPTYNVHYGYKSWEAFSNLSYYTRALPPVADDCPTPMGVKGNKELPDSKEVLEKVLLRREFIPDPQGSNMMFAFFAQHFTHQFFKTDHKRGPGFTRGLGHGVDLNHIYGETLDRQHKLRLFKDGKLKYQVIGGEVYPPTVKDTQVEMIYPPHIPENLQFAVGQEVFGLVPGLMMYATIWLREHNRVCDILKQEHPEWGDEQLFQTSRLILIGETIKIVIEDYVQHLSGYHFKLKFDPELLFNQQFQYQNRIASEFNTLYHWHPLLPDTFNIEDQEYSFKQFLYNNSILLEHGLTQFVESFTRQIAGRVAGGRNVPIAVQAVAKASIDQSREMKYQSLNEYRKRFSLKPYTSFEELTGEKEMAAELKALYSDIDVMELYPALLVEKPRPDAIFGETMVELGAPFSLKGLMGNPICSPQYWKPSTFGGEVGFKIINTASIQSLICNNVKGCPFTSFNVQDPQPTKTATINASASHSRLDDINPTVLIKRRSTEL
Put plainly: Inhibition of LPS-induced COX-2 in mouse J774 cells using arachidonic acid as substrate assessed as inhibition of prostaglandin E2 production preincubated for 15 mins followed by substrate addition measured after 30 mins by RIA. The class given is cell-based.

The target of data set [3] is T2, Prostaglandin G/H synthase 1 (Mus musculus, UniProt P22437).
T2 sequence (P22437 whole entry): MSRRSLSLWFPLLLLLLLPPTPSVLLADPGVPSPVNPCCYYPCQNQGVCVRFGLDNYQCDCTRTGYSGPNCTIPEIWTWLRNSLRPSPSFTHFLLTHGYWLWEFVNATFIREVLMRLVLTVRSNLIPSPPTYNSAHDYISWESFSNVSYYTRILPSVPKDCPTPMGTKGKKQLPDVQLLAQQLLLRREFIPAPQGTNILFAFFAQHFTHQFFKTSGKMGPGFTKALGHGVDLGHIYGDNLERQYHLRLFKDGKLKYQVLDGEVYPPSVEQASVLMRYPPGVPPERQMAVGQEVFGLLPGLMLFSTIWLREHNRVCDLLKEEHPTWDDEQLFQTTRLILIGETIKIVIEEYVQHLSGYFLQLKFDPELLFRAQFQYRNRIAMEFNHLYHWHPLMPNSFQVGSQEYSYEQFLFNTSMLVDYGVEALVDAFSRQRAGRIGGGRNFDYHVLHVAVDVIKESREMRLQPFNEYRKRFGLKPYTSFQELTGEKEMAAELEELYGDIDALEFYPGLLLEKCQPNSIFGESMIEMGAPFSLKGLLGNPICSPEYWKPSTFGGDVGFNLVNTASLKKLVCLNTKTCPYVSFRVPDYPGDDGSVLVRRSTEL
The experiment in a line: Inhibition of COX-1 in mouse J774 cells using arachidonic acid as substrate assessed as inhibition of prostaglandin E2 production preincubated for 15 mins followed by substrate addition measured after 30 mins by RIA. It counts as cell-based. In short, it runs like this: (§2)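 J774 murine macrophages pretreated 15 min with compound (10 µM; lower concentrations 0.01–1 µM where needed), then incubated 30 min at 37 °C with 15 µM arachidonic acid; supernatant PGE2 measured by RIA. Triplicate wells, mean of three experiments of percent inhibition versus control; IC50 by sigmoidal fit.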

Data set [4] addresses T3, Prostaglandin G/H synthase 2 (Mus musculus) (UniProt Q05769).
T3 sequence (whole entry): T1 sequence (Q05769 whole entry)
The experiment in a line: Inhibition of LPS-induced COX-2 in mouse J774 cells using arachidonic acid as substrate assessed as inhibition of prostaglandin E2 production at 10 uM preincubated for 15 mins followed by substrate addition measured after 30 mins by RIA. It counts as cell-based.

The target in data set [5] is T4, Prostaglandin G/H synthase 1 (Mus musculus) (UniProt P22437).
T4 sequence (whole entry): T2 sequence (P22437 whole entry)
The experiment in a line: Inhibition of COX-1 in mouse J774 cells using arachidonic acid as substrate assessed as inhibition of prostaglandin E2 production at 10 uM preincubated for 15 mins followed by substrate addition measured after 30 mins by RIA. It counts as cell-based. The gist of the method: as §2

Data set [6] deals with Mus musculus. The experiment in a line: Analgesic activity in Swiss albino mouse assessed as reduction of acetic acid-induced writhing at 3 mg/kg, po measured every 10 mins after 5 mins of administration relative to control. It counts as functional. Set-up: scale not given: the % may be the effect or the level left. The gist of the method:
as §1

Data set [7] deals with Mus musculus. Put plainly: Analgesic activity in Swiss albino mouse assessed as reduction of acetic acid-induced writhing at 10 mg/kg, po measured every 10 mins after 5 mins of administration relative to control. It counts as functional. Set-up: scale not given: the % may be the effect or the level left. In short, it runs like this: as §1
Data set [8] deals with Mus musculus. The experiment in a line: Analgesic activity in Swiss albino mouse assessed as reduction of acetic acid-induced writhing at 20 mg/kg, po measured every 10 mins after 5 mins of administration relative to control. It counts as functional. The arrangement: scale not given: the % may be the effect or the level left. In short, it runs like this: as §1
Data set [9] is described as follows: Solubility of the compound in phosphate buffer saline at pH 7.4 after 90 mins by HPLC analysis. It counts as physicochemical. In short, it runs like this:
(§3)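 DMSO stock (20 mM) diluted 2 µL into 198 µL PBS 0.01 M pH 7.4 or pepsin-free SGF 0.05 M pH 1.5, duplicate wells, shaken 90 min at 300 rpm. Filtrates analysed by HPLC with photodiode-array detection against seven-point standards (1–200 µM).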

Data set [10] in a line: Solubility of the compound in simulated gastric fluid at pH 1.5 after 90 mins by HPLC analysis. It counts as ADME. The gist of the method:
as §3

In data set [11] the test system is Thoracic aorta. The experiment in a line: Ex vivo vasorelaxant activity in Wistar rat endothelium thoracic aortic ring assessed as reduction of KCl-induced contraction at 0.001 uM to 10 uM relative to control. It counts as functional. The gist of the method: (§4)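 Endothelium-denuded thoracic aortic rings from male Wistar rats (250–350 g) in oxygenated Tyrode-type buffer at 37 °C, isometric tension recording. Rings precontracted with 30 mM KCl, then 3-fold increasing compound concentrations (1 nM–10 µM) added, also with 1 µM ODQ preincubated. Emax as % of KCl tone; pIC50; mean ± SE of 6–10 experiments.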

For data set [12], the system named is Thoracic aorta. Put plainly: Ex vivo vasorelaxant activity in Wistar rat endothelium thoracic aortic ring assessed as reduction of KCl-induced contraction in presence of guanylate cyclase inhibitor ODQ. It counts as functional. In short, it runs like this: as §4
Data set [13] has as its system Mus musculus. Put plainly: Analgesic activity in Swiss albino mouse assessed as reduction of acetic acid-induced writhing at 40 mg/kg, po measured every 10 mins after 5 mins of administration relative to control. The class given is functional. The arrangement: scale not given: the % may be the effect or the level left. The gist of the method: as §1

pIC50: −log10 of the molar value. Values after ≈ are worked out from the molar mass of the structure shown. Active and inactive are the calls of the source. No cut-off for these calls is given here.

The pIC50 is the IC50 on a negative log10 scale, so that one unit is a factor of ten. What is called inhibition is the drop in the measured response relative to a control, in per cent. For `Cc1c(CC(=O)NCCCO[N+](=O)[O-])cc(-c2ccc(S(C)(=O)=O)cc2)n1-c1ccc(F)cc1`, the Activity entry with Mus musculus [1] was “Dose-dependent effect”; in the data set on Mus musculus [6] it was 17%; in the data set with Mus musculus [7], 37%; with Mus musculus [8], 37%. For the same compound, the Ratio IC50 with J774 is more than 32. Also, the negative logarithm of the IC50 (pIC50) was 6.51 in data set [2] and less than 5.00 in [3]. Moreover, the inhibition in data set [4] turned out to be 100%; in [5], 0%.

For orientation: solubility means how much of the substance goes into solution per volume. One may read the Emax as the size of the effect at its maximum, as opposed to the concentration needed. In the case of `Cc1c(CC(=O)NC(CO[N+](=O)[O-])C(=O)O)cc(-c2ccc(S(C)(=O)=O)cc2)n1-c1ccc(F)cc1` (stereo unspecified), the figures for the solubility at 1.5 h in data set [9] and in data set [10] were 90.5 µM (≈ 47 µg/mL) and 112 µM (≈ 58.2 µg/mL), respectively. For the same compound, the Activity result in the data set with Mus musculus [1] is “Dose-dependent effect”; with Mus musculus [13] it was 50%; in the data set with Mus musculus [7], 0%; in the data set on Mus musculus [8], 29%. The maximal effect (Emax) in the data set with Thoracic aorta [11] was 25%. The outcome in the data set with Thoracic aorta [12] was inactive. The Ratio IC50 in the data set with J774 was more than 32. The negative-log IC50 (pIC50) in data set [2] was 6.51; in data set [3], less than 5.00. Further, the inhibition in [4] was found to be 100%; in data set [5], 0%.

`Cc1c(CC(=O)NC(CCO[N+](=O)[O-])C(=O)O)cc(-c2ccc(S(C)(=O)=O)cc2)n1-c1ccc(F)cc1` (racemic): the Activity result in the data set with Mus musculus [1] was “Dose-dependent effect”; in the data set with Mus musculus [6] it was 0%; with Mus musculus [7], 30%; in the data set on Mus musculus [8] it was 54%. Besides, in the data set on Thoracic aorta [12], the result was inactive. For the same compound, in the data set with J774, the Ratio IC50 is more than 6.2. Also, in [3], the pIC50 was less than 5.00. Besides, the figures for the inhibition in data set [4] and in data set [5] were 89% and 6%, respectively.
